Reference: ChEMBL document CHEMBL2016483, “Discovery of novel and potent heterocyclic carboxylic acid derivatives as protein tyrosine phosphatase 1B inhibitors” (Bioorg Med Chem Lett, 2012)
The source made the active and inactive calls.

Columns and labels:
Liver = experiment: Metabolic stability of the compound in mouse liver microsomes assessed as metabolic rate at 1 uM after 30 mins by LC-MS-MS analysis; type: ADME, Microsome; conditions: 0.5 h
In short: (§1)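 Mouse and rat liver microsomes, metabolic rate read at 30 min. Stable was defined as metabolic rate <0.1 nmol/min/mg or 80% remaining at 30 min.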

[1] = Apparent permeability by PAMPA assay; type: ADME
[2] = target: T1, Tyrosine-protein phosphatase non-receptor type 1 (Homo sapiens, UniProt P18031); experiment: Inhibition of human recombinant PTP1B expressed in Escherichia coli using para-nitrophenyl phosphate as substrate preincubated for 30 mins followed by substrate addition measured by […] analysis
T1 sequence (P18031 whole entry): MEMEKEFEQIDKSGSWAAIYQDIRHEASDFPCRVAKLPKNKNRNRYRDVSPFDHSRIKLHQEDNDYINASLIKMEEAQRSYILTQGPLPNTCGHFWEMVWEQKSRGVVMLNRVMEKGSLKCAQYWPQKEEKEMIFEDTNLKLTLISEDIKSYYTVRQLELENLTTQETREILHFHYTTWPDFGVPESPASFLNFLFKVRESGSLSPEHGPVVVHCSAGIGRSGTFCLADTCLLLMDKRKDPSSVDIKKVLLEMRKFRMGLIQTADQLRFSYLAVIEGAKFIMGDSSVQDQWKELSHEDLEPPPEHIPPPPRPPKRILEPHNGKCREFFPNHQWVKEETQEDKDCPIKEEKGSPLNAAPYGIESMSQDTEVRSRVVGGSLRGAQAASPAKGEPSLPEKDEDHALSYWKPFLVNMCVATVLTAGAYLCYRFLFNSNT

Liver microsomes = experiment: Metabolic stability of the compound in rat liver microsomes assessed as metabolic rate at 1 uM after 30 mins by LC-MS-MS analysis; type: ADME, Microsome; conditions: 0.5 h; in short: as §1
[3] = target: T2, Tyrosine-protein phosphatase non-receptor type 2 (Homo sapiens) (UniProt P17706); experiment: Inhibition of TCPTP using para-nitrophenyl phosphate as substrate at 100 uM preincubated for 30 mins followed by substrate addition measured by […] analysis
T2 sequence (whole entry): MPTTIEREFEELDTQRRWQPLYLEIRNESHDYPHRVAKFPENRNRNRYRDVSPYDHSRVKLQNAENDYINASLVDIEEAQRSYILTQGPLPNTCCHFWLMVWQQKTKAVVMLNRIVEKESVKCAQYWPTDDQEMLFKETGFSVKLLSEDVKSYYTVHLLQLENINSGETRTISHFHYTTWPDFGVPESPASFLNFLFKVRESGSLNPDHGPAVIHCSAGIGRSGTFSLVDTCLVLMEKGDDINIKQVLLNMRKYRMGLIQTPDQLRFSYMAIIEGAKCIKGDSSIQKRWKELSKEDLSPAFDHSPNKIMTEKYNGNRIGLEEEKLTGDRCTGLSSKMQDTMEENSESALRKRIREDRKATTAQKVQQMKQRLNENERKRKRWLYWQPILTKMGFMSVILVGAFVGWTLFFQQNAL
In short: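 TCPTP counter-screen in the same pNPP assay format, tested at 100 µM. Read as percent inhibition.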

[4] = Clearance in C57BL/6J mouse at 3 mg/kg, iv; type: ADME, organism-based; set-up: dose 3 mg/kg, route intravenous; conditions: in vivo
[5] = Oral bioavailability in C57BL/6J mouse at 30 mg/kg; type: ADME, organism-based; conditions: in vivo
[6] = Tmax in C57BL/6J mouse at 3 mg/kg, iv; type: ADME, organism-based; set-up: dose 3 mg/kg, route intravenous; conditions: in vivo
[7] = Cmax in C57BL/6J mouse at 3 mg/kg, iv; type: ADME, organism-based; set-up: dose 3 mg/kg, route intravenous; conditions: in vivo
[8] = Cmax in C57BL/6J mouse at 30 mg/kg, po; type: ADME, organism-based; set-up: dose 30 mg/kg, route oral; conditions: in vivo
[9] = Tmax in C57BL/6J mouse at 30 mg/kg, po; type: ADME, organism-based; set-up: dose 30 mg/kg, route oral; conditions: in vivo
[10] = AUC (0 to t) in C57BL/6J mouse at 30 mg/kg, po; type: ADME, organism-based; set-up: dose 30 mg/kg, route oral; conditions: plasma
[11] = Volume of distribution at steady state in C57BL/6J mouse at 3 mg/kg, iv; type: ADME, organism-based; set-up: dose 3 mg/kg, route intravenous; conditions: in vivo, read-out: Vdss
[12] = Elimination half life in C57BL/6J mouse at 3 mg/kg, iv; type: ADME, organism-based; set-up: dose 3 mg/kg, route intravenous; conditions: in vivo, read-out: beta t1/2 (converted)
[13] = AUC (0 to t) in C57BL/6J mouse at 3 mg/kg, iv; type: ADME, organism-based; set-up: dose 3 mg/kg, route intravenous; conditions: plasma
[14] = Apparent permeability across human Caco2 cells; type: ADME, cell-based; conditions: Caco-2
[15] = target: T3, Tyrosine-protein phosphatase non-receptor type 1 (Homo sapiens) (UniProt P18031); experiment: Non-competitive inhibition of human recombinant PTP1B-mediated para-nitrophenyl phosphate hydrolysis preincubated for 30 mins measured by spectrophotometric analysis
T3 sequence (whole entry): T1 sequence (P18031 whole entry)

Row | Structure (SMILES) | Drug metabolism (Liver) [nmol/min/mg] | Papp [1] [×10⁻⁶ cm/s] | Ki [2] [nM] | Drug metabolism (Liver microsomes) [nmol/min/mg] | further results
1 | O=C(O)c1csc(-c2ccc(CC(c3ccc(F)cc3)c3nc(-c4cccc(F)c4)no3)cc2)n1 (stereo not drawn) | 0 | 10 | 500 | 0.01 | 
2 | O=C(O)c1csc(-c2ccc(CC(C(=O)c3ccc(Cl)cc3)c3ccc(F)c(F)c3)cc2)n1 (stereo not drawn) |  |  | 600 |  | inhibition [3]: < 10%
3 | O=C(O)c1csc(-c2ccc(CC(C(=O)c3ccc(F)c(F)c3)c3ccc(F)cc3)cc2)n1 (stereo not drawn) |  |  | 1800 |  | 
4 | O=C(O)c1cc(-c2ccc(CC(c3ccccc3)c3nc(-c4ccccc4)no3)cc2)no1 (stereo not drawn) | 0.04 | 45 | 4000 | 0.03 | clearance [4]: 63 mL/min/kg; bioavailability [5]: 70%; Tmax [6]: 4.8 min; Cmax [7]: 1500 nM; Cmax [8]: 7200 nM; Tmax [9]: 1 h; AUC(0-t) [10]: 13 µM·h; Vd [11]: 4.8 L/kg; half-life [12]: 1 h; inhibition [3]: < 10%; AUC(0-t) [13]: 1.8 µM·h
5 | O=C(O)C1CC(=O)N(c2ccc(CC(C(=O)c3ccccc3)c3ccccc3)cc2)C1 (stereo not drawn) |  |  | 7700 |  | 
6 | COC(=O)c1c(O)cccc1OC/C=C/c1ccc(F)c(-c2cc(C(=O)O)no2)c1 |  |  |  |  | Papp [14]: > 1 ×10⁻⁶ cm/s
7 | COc1ccc(C(Cc2ccc(-c3nc(C(=O)O)cs3)cc2)c2nc(-c3cccc(F)c3)no2)cc1 (stereo not drawn) | 0 | 6 | 500 | 0.04 | 
8 | O=C(O)c1cc(-c2ccc(CC(C(=O)c3ccccc3)c3ccccc3)cc2)no1 (stereo not drawn) | 0.06 | 103 | 1100 | 0.02 | inhibition [3]: < 10%
9 | Cn1nc(-c2ccc(CC(C(=O)c3ccccc3)c3ccccc3)cc2)cc1C(=O)O (stereo not drawn) |  |  | 7800 |  | 
10 | O=C(O)C1CCN(c2ccc(CC(C(=O)c3ccccc3)c3ccccc3)cc2)C1=O (stereo not drawn) |  |  | 5100 |  | 
11 | O=C(O)c1coc(-c2ccc(CC(C(=O)c3ccccc3)c3ccccc3)cc2)n1 (stereo not drawn) |  |  | 7800 |  | 
12 | O=C(O)c1cc(-c2ccc(CC(C(=O)c3ccc(Cl)cc3)c3ccc(F)c(F)c3)cc2)no1 (stereo not drawn) | 0 | 168 | 800 | 0 | clearance [4]: 38 mL/min/kg; bioavailability [5]: 13%; Tmax [6]: 4.98 min; Cmax [7]: 4500 nM; Cmax [8]: 1900 nM; Tmax [9]: 1 h; AUC(0-t) [10]: 3 µM·h; Vd [11]: 4 L/kg; half-life [12]: 1.9 h; inhibition [3]: < 10%; AUC(0-t) [13]: 2.4 µM·h
13 | O=C(O)c1cc(-c2ccc(CC(C(=O)c3ccc(F)c(F)c3)c3ccc(F)cc3)cc2)no1 (stereo not drawn) | 0 | 16 | 1400 | 0.01 | 
14 | O=C(O)c1cc(-c2ccc(CC(C(=O)c3ccc(F)cc3)c3ccc(F)cc3)cc2)no1 (stereo not drawn) | 0.01 | 8 | 1500 | 0.02 | 
15 | O=C(O)c1csc(-c2ccc(CC(C(=O)c3ccccc3)c3ccccc3)cc2)n1 (stereo not drawn) | 0.05 | 85 | 1200 | 0.02 | 
16 | O=C(O)c1cc(-c2ccc(CC(C(=O)c3ccccc3)c3ccccc3)cc2)n[nH]1 (stereo not drawn) |  |  | 16300 |  | 
17 | O=C(O)c1ccc(-c2ccc(CC(C(=O)c3ccccc3)c3ccccc3)cc2)[nH]1 (stereo not drawn) |  |  | 2900 |  | 
18 | COc1ccc(-c2noc(C(Cc3ccc(-c4cc(C(=O)O)on4)cc3)c3ccc(F)cc3)n2)cc1 (stereo not drawn) | 0 | 4 | 400 | 0.01 | inhibition [3]: < 10%
19 | O=C(O)c1cc(-c2ccc(CC(C(=O)c3cc(F)cc(F)c3)c3ccc(F)cc3)cc2)no1 (stereo not drawn) |  |  | 2400 |  | 
20 | COc1ccc(C(Cc2ccc(-c3cc(C(=O)O)on3)cc2)c2nc(-c3ccc(Cl)cc3)no2)cc1 (stereo not drawn) | 0 | 48 | 300 | 0.03 | clearance [4]: 99 mL/min/kg; bioavailability [5]: 36%; inhibition [15]: Active; Tmax [6]: 4.98 min; Cmax [7]: 1870 nM; Cmax [8]: 1340 nM; Tmax [9]: 1 h; AUC(0-t) [10]: 3.6 µM·h; Vd [11]: 4 L/kg; half-life [12]: 1.08 h; inhibition [3]: < 10%; AUC(0-t) [13]: 0.98 µM·h
21 | O=C(O)c1onc(-c2ccc(CC(C(=O)c3ccccc3)c3ccccc3)cc2)c1C(=O)O (stereo not drawn) |  |  | 40000 |  | 
